Results from ChEMBL document CHEMBL3774379, “Synthesis and biological evaluation of quinoline derivatives as potential anti-prostate cancer agents and Pim-1 kinase inhibitors” (Bioorg Med Chem, 2016).
The source made the active and inactive calls. The rule behind the calls is not given here.

What was measured:
[1] = Antiproliferative activity against human PC3 cells after 96 hrs by MTT assay; assay type: functional; details: PC-3, 96 h
Outline: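 PC-3 cells grown in RPMI1640 with 10% heat-inactivated FBS; seeded 2×10³ cells/well, 24 h at 37°C, 5% CO₂, then compound at various concentrations for 96 h. MTT (2 mg/mL) added for 4 h, formazan dissolved in DMSO, absorbance 570 nm. GI₅₀ from inhibition ratios versus untreated cells; three independent experiments, mean reported.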

[2] = Cell cycle arrest in human PC3 cells assessed as cell accumulation at sub-G1 phase at 8 uM after 48 hrs by Propidium Iodide staining based flow cytometric analysis (reference value: 2.5%); assay type: functional; details: PC-3
Outline: (§1)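 PC-3 cells in six-well plates treated 0, 8, 12 or 16 μM for 24 or 48 h. Floating and adherent cells pooled, PBS-washed, fixed in ice-cold 70% ethanol at -20°C overnight, treated with 1 mg/mL RNase at 37°C for 30 min, stained with PI at 50 μg/mL final. DNA content read by flow cytometry, excitation 488 nm, emission 625 nm.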

[3] = Cell cycle arrest in human PC3 cells assessed as cell accumulation at G2/M phase at 12 uM after 24 hrs by Propidium Iodide staining based flow cytometric analysis (reference value: 32%); assay type: functional; details: PC-3; outline: as §1
[4] = Cell cycle arrest in human PC3 cells assessed as cell accumulation at G0/G1 phase at 12 uM after 48 hrs by Propidium Iodide staining based flow cytometric analysis (reference value: 57.9%); assay type: functional; details: PC-3; outline: as §1
[5] = biological target: T1, Serine/threonine-protein kinase pim-1 (Homo sapiens, UniProt P11309); test: Inhibition of Pim1 kinase (unknown origin) using substrate S3 after 50 mins by HTRF assay
Target sequence in this assay (P11309 whole entry): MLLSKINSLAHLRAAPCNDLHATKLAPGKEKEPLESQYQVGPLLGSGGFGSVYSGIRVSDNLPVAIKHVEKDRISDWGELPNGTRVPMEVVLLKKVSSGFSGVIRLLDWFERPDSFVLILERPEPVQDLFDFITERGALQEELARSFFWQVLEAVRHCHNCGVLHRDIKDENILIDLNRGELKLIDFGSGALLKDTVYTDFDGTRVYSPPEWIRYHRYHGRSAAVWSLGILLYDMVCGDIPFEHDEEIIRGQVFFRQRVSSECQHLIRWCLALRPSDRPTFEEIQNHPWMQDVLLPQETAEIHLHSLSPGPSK

[6] = Cell cycle arrest in human PC3 cells assessed as cell accumulation at G0/G1 phase at 8 uM after 24 hrs by Propidium Iodide staining based flow cytometric analysis (reference value: 57.1%); assay type: functional; details: PC-3; outline: as §1
[7] = Cell cycle arrest in human PC3 cells assessed as cell accumulation at G2/M phase at 8 uM after 24 hrs by Propidium Iodide staining based flow cytometric analysis (reference value: 32%); assay type: functional; details: PC-3; outline: as §1
[8] = Cell cycle arrest in human PC3 cells assessed as cell accumulation at sub-G1 phase at 12 uM after 48 hrs by Propidium Iodide staining based flow cytometric analysis (reference value: 2.5%); assay type: functional; details: PC-3; outline: as §1
[9] = Cell cycle arrest in human PC3 cells assessed as cell accumulation at sub-G1 phase at 8 uM after 24 hrs by Propidium Iodide staining based flow cytometric analysis (reference value: 1.7%); assay type: functional; details: PC-3; outline: as §1
[10] = Cell cycle arrest in human PC3 cells assessed as cell accumulation at G2/M phase at 8 uM after 48 hrs by Propidium Iodide staining based flow cytometric analysis (reference value: 32.4%); assay type: functional; details: PC-3; outline: as §1
[11] = Cell cycle arrest in human PC3 cells assessed as cell accumulation at G2/M phase at 16 uM after 48 hrs by Propidium Iodide staining based flow cytometric analysis (reference value: 32.4%); assay type: functional; details: PC-3; outline: as §1
[12] = Cell cycle arrest in human PC3 cells assessed as cell accumulation at sub-G1 phase at 16 uM after 24 hrs by Propidium Iodide staining based flow cytometric analysis (reference value: 1.7%); assay type: functional; details: PC-3; outline: as §1
[13] = biological target: T1, Serine/threonine-protein kinase pim-1; test: Inhibition of Pim1 kinase in human PC3 cells assessed as increase in p21 level at 8 to 16 uM after 24 hrs by Western blot analysis; assay type: cell-based; details: PC-3
Target sequence in this assay (P11309 whole entry, looked up): as the sequence (P11309 whole entry) above

[14] = Cell cycle arrest in human PC3 cells assessed as cell accumulation at G0/G1 phase at 12 uM after 24 hrs by Propidium Iodide staining based flow cytometric analysis (reference value: 57.1%); assay type: functional; details: PC-3; outline: as §1
[15] = Cell cycle arrest in human PC3 cells assessed as cell accumulation at sub-G1 phase at 16 uM after 48 hrs by Propidium Iodide staining based flow cytometric analysis (reference value: 2.5%); assay type: functional; details: PC-3; outline: as §1
[16] = Cell cycle arrest in human PC3 cells assessed as cell accumulation at G2/M phase at 12 uM after 48 hrs by Propidium Iodide staining based flow cytometric analysis (reference value: 32.4%); assay type: functional; details: PC-3; outline: as §1
[17] = biological target: T1, Serine/threonine-protein kinase pim-1; test: Inhibition of Pim1 kinase in human PC3 cells assessed as increase in p27 level at 8 to 16 uM after 24 hrs by Western blot analysis; assay type: cell-based; details: PC-3
Target sequence in this assay (P11309 whole entry, looked up): as the sequence (P11309 whole entry) above

[18] = Cell cycle arrest in human PC3 cells assessed as cell accumulation at G0/G1 phase at 8 uM after 48 hrs by Propidium Iodide staining based flow cytometric analysis (reference value: 57.9%); assay type: functional; details: PC-3; outline: as §1
[19] = Cell cycle arrest in human PC3 cells assessed as cell accumulation at sub-G1 phase at 12 uM after 24 hrs by Propidium Iodide staining based flow cytometric analysis (reference value: 1.7%); assay type: functional; details: PC-3; outline: as §1
[20] = Cell cycle arrest in human PC3 cells assessed as cell accumulation at G2/M phase at 16 uM after 24 hrs by Propidium Iodide staining based flow cytometric analysis (reference value: 32%); assay type: functional; details: PC-3; outline: as §1
[21] = biological target: T1, Serine/threonine-protein kinase pim-1; test: Inhibition of Pim1 kinase in human PC3 cells assessed as decrease in c-Myc level at 8 to 16 uM after 24 hrs by Western blot analysis; assay type: cell-based; details: PC-3
Target sequence in this assay (P11309 whole entry, looked up): as the sequence (P11309 whole entry) above

[22] = biological target: T1, Serine/threonine-protein kinase pim-1; test: Inhibition of Pim1 kinase in human PC3 cells assessed as decrease in BAD phosphorylation level at 8 to 16 uM after 24 hrs by Western blot analysis; assay type: cell-based; details: PC-3
Target sequence in this assay (P11309 whole entry, looked up): as the sequence (P11309 whole entry) above

[23] = Cell cycle arrest in human PC3 cells assessed as cell accumulation at G0/G1 phase at 16 uM after 24 hrs by Propidium Iodide staining based flow cytometric analysis (reference value: 57.1%); assay type: functional; details: PC-3; outline: as §1
PC-3 = test: Induction of ERK phosphorylation in human PC3 cells at 8 to 16 uM after 24 hrs by Western blot analysis; assay type: cell-based
[24] = biological target: T1, Serine/threonine-protein kinase pim-1; test: Inhibition of Pim1 kinase in human PC3 cells assessed as decrease in 4E-BP1 phosphorylation level at 8 to 16 uM after 24 hrs by Western blot analysis; assay type: cell-based; details: PC-3
Target sequence in this assay (P11309 whole entry, looked up): as the sequence (P11309 whole entry) above

[25] = Cell cycle arrest in human PC3 cells assessed as cell accumulation at G0/G1 phase at 16 uM after 48 hrs by Propidium Iodide staining based flow cytometric analysis (reference value: 57.9%); assay type: functional; details: PC-3; outline: as §1

For Clc1ccnc(Nc2ccc3ccccc3n2)c1, the GI50 [1] was > 30 µM.

Oc1ccc(Cl)c2ccc(Nc3ccccn3)nc12 showed a GI50 [1] of 1.29 µM, an Activity [2] of 13.1% and an Activity [3] of 17.3%. For the same compound, the Activity [4] was 44.4%, the IC50 [5] was 0.75 µM and the Activity [6] was 65.2%. For the same compound, the Activity [7] was 19.3%, the Activity [8] was 27.7% and the Activity [9] was 2.9%. It also gave an Activity [10] of 25%, an Activity [11] of 11% and an Activity [12] of 31.5%. The inhibition [13] was “Dose-dependent effect”, the Activity [14] was 64.5% and the Activity [15] was 52.6%. For the same compound, the Activity [16] was 20%, the inhibition [17] was “Dose-dependent effect” and the Activity [18] was 52.9%. The Activity [19] was 10.4%, the Activity [20] was 13.9% and the Activity [21] was “Dose-dependent effect”. The inhibition [22] was “Dose-dependent effect”, the Activity [23] was 48.1% and the Activity (PC-3) was “Active”. The inhibition [24] was “Dose-dependent effect” and the Activity [25] was 31%.

With Oc1cccc2ccc(Nc3cc(Cl)ccn3)nc12 the GI50 [1] was 2.81 µM.

For Oc1ccc(Cl)c2ccc(Oc3ccccn3)nc12, the GI50 [1] was > 30 µM.

For COc1ccc(Cl)c2ccc(Nc3cc(Cl)ccn3)nc12, the GI50 [1] was > 30 µM.

Compound Oc1ccc(Br)c2ccc(Sc3ccccn3)nc12 has a GI50 [1] of 10.2 µM.

Oc1ccc(Cl)c2ccc(Nc3cc(Cl)ccn3)nc12 showed a GI50 [1] of 25.5 µM.

Compound COc1ccc(Cl)c2ccc(Nc3ccccn3)nc12 has a GI50 [1] of 29.2 µM.

In the case of Oc1ccc(Cl)c2ccc(Sc3ccccn3)nc12, the GI50 [1] is reported as 10.2 µM.

With Oc1cccc2ccc(Oc3ccccn3)nc12 the GI50 [1] was > 30 µM.

For COc1cccc2ccc(Nc3cc(Cl)ccn3)nc12, the GI50 [1] was 11.8 µM.

For Oc1ccc(Br)c2ccc(Oc3ccccn3)nc12, the GI50 [1] was > 30 µM.

Cc1ccnc(Nc2ccc3ccccc3n2)c1 gave a GI50 [1] of 26.7 µM.

In the case of COc1ccc(Cl)c2ccc(Nc3cc(C)ccn3)nc12, the GI50 [1] is reported as > 30 µM.

With CN1CCC(CNc2ccc3ncc(-c4cccc(OC(F)(F)F)c4)n3n2)CC1 [SGI-1776] the GI50 [1] was 4.86 µM.

Cc1ccnc(Nc2ccc3cccc(O)c3n2)c1 gave a GI50 [1] of 5.84 µM.

With Cc1ccnc(Nc2ccc3c(Cl)ccc(O)c3n2)c1 the GI50 [1] was 10.2 µM.

Work on COc1cccc2ccc(Nc3ccccn3)nc12 yielded a GI50 [1] of 7.47 µM.

In the case of Oc1cccc2ccc(Nc3ccccn3)nc12, the GI50 [1] is reported as 2.6 µM.

For c1ccc(Nc2ccc3ccccc3n2)nc1, the GI50 [1] was > 30 µM and the IC50 [5] was > 10 µM.

In the case of Oc1cccc2ccc(Sc3ccccn3)nc12, the GI50 [1] is reported as 20.9 µM and the IC50 [5] is reported as > 10 µM.

Work on COc1cccc2ccc(Nc3cc(C)ccn3)nc12 yielded a GI50 [1] of 3.82 µM.
